Results published in ChEMBL document CHEMBL2417361, “Investigation of acyclic uridine amide and 5'-amido nucleoside analogues as potential inhibitors of the Plasmodium falciparum dUTPase” (Bioorg Med Chem, 2013).

Tests used:
[1] = Selectivity index, ratio of Ki for human dUTPase to Ki for recombinant Plasmodium falciparum dUTPase
[2] = Selectivity index, ratio of EC50 for rat L6 cells to EC50 for Plasmodium falciparum K1; assay type: toxicity, cell-based; settings: read-out: Ratio EC50
[3] = target: T1, Deoxyuridine 5'-triphosphate nucleotidohydrolase, mitochondrial (Homo sapiens, UniProt P33316); assay: Inhibition of recombinant human dUTPase expressed in Escherichia coli BL21 (DE3) using dUTP as substrate by spectrophotometric analysis
T1 sequence (P33316 whole entry): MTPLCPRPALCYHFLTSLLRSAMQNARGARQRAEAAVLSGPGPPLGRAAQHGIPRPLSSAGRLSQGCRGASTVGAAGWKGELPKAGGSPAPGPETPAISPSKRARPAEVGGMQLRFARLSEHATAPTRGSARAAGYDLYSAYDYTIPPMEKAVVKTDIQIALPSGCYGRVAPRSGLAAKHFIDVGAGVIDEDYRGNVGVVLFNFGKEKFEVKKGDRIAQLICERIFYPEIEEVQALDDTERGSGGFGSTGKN
Outline: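 Human enzyme expressed in IPTG-induced E. coli BL21(DE3) and purified like the parasite enzyme (phosphocellulose, then gel filtration, ≥96% pure). Hydrolysis after rapid mixing was read as proton release using a cresol red/bicine indicator pair (pH 8, 573 nm), with absorbance change kept within 0.1 units. Vmax and KMapp were fitted to the integrated Michaelis–Menten equation.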

[4] = Inhibition of recombinant Plasmodium falciparum dUTPase expressed in Escherichia coli BL21 (DE3) using dUTP as substrate by spectrophotometric analysis
Outline: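 Recombinant enzyme from IPTG-induced E. coli BL21(DE3), purified by phosphocellulose and gel filtration to ≥96% purity, stored in 10 mM bicine/5 mM MgCl2 pH 8. Stopped-flow mixing of 30 nM PfdUTPase with 50 µM dUTP, 5 mM MgCl2, 1 mg/mL BSA and 100 mM KCl. Proton release tracked with cresol red/bicine (pH 8) at 573 nm. Vmax and KMapp fitted by integrated Michaelis–Menten equation.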

L6 = assay: Cytotoxicity against rat L6 cells after 72 hrs by Alamar Blue assay; assay type: cell-based; settings: L6, 72 h
Outline: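 Rat skeletal myoblast L6 line, with podophyllotoxin as control. EC50 is the mean of two independent assays.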

Plasmodium falciparum = assay: Antiparasitic activity against chloroquine/pyrimethamine-resistant Plasmodium falciparum K1 infected in erythrocytes assessed as parasite growth inhibition after 48 hrs by [3H]-hypoxanthine incorporation assay; assay type: functional, organism-based

O=C(NCCCO)C(c1ccccc1)(c1ccccc1)c1ccccc1
Ratio Ki [1]: 1

O=c1ccn(CCCCNC(c2ccccc2)(c2ccccc2)c2ccccc2)c(=O)[nH]1
selectivity ratio [2]: 9

O=C(NCCCn1ccc(=O)[nH]c1=O)C(c1ccccc1)(c1ccccc1)c1ccccc1
Ki [3]: 1000 µM

O=c1ccn([C@H]2C[C@H](O)[C@@H](CNC(c3ccccc3)c3ccccc3)O2)c(=O)[nH]1
Ki [4]: 0.2 µM
EC50 (L6): > 229 µM
Ki [3]: > 100 µM
EC50 (Plasmodium falciparum): 12 µM
selectivity ratio [2]: > 20

O=c1ccn(CCCCOC(c2ccccc2)c2ccccc2)c(=O)[nH]1
Ki [4]: 0.5 µM
EC50 (L6): 104 µM
Ki [3]: 49 µM
EC50 (Plasmodium falciparum): 14 µM
selectivity ratio [2]: 7

O=C(CCCn1ccc(=O)[nH]c1=O)NC(c1ccccc1)(c1ccccc1)c1ccccc1
Ki [3]: 1000 µM

O=c1ccn(CCCCCCNC(c2ccccc2)(c2ccccc2)c2ccccc2)c(=O)[nH]1
selectivity ratio [2]: 36

O=c1ccn(CCCCNC(c2ccccc2)c2ccccc2)c(=O)[nH]1
Ki [4]: 5.7 µM
EC50 (L6): 99 µM
Ki [3]: 63 µM
EC50 (Plasmodium falciparum): 2.6 µM
selectivity ratio [2]: 38

O=C(O)CCCn1ccc(=O)[nH]c1=O
Ki [4]: > 100 µM
Ratio Ki [1]: 400
Ki [3]: 1000 µM

O=c1ccn(CCCCCCOC(c2ccccc2)(c2ccccc2)c2ccccc2)c(=O)[nH]1
selectivity ratio [2]: 19

O=C(NCCCO)C(c1ccccc1)c1ccccc1
Ki [4]: > 100 µM
Ratio Ki [1]: 13
Ki [3]: 1000 µM

O=C(CCCn1ccc(=O)[nH]c1=O)NC(c1ccccc1)c1ccccc1
Ki [3]: 1000 µM

O=c1ccn(CCCNC(c2ccccc2)c2ccccc2)c(=O)[nH]1
Ki [4]: 5.7 µM
EC50 (L6): 269 µM
Ki [3]: 10 µM
EC50 (Plasmodium falciparum): 5.5 µM
selectivity ratio [2]: 49

O=c1ccn([C@H]2C[C@H](O)[C@@H](CNC(c3ccccc3)(c3ccccc3)c3ccccc3)O2)c(=O)[nH]1
Ki [4]: 0.2 µM

O=c1ccn(CCCOC(c2ccccc2)(c2ccccc2)c2ccccc2)c(=O)[nH]1
selectivity ratio [2]: 5

O=C(c1ccccc1)n1c(=O)ccn(CCCNC(=O)C(c2ccccc2)(c2ccccc2)c2ccccc2)c1=O
Ki [4]: > 100 µM
Ratio Ki [1]: 56
Ki [3]: 1000 µM
